The test system of this data set is MS2 coat protein. The experiment in a line: apparent Kd, MS2 coat protein; higher = weaker binding; RNA-MaP array; FMN 200 µM where present. A digest of the protocol:
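SNAP-549-labelled MS2 coat protein, doubled from 0.7 or 1.5 nM to 3 µM, was titrated over designs transcribed by stalled E. coli RNA polymerase on Illumina sequencing-chip clusters. Titrations were run without and then with constant ligand in 100 mM Tris-HCl pH 7.5, 80 mM KCl, 4 mM MgCl2, BSA, DTT, yeast tRNA and Tween-20. The apparent Kd is the median of filtered per-cluster fits to green signal normalised to red-channel RNA signal and control-cluster median Fmax.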

Setting [1] is: designed as: OFF switch for flavin mononucleotide, no ligand.
[2] abbreviates: ligand present: flavin mononucleotide, designed as: OFF switch for flavin mononucleotide.
[3] abbreviates: designed as: ON switch for flavin mononucleotide, no ligand.
Where [4] appears, read: ligand present: flavin mononucleotide, designed as: ON switch for flavin mononucleotide.

We go through 48 sequences from the EternaBench riboswitch data.

What is called apparent Kd is the concentration giving half-maximal binding under the conditions of the assay. Regarding “UCAUGAUGGAAGAAGGGAGUCGUGCAUGACAACUCAGGAUAUUUCACAUGAGGAUCACCCAUGUCGAAGUAACAGUGUUGAUCA”, the “apparent Kd” value runs as follows: under setting [1], 0.0239 µM; under setting [2], 0.0458 µM.
“UCUGAUAUUCCCGUGCCUCCAACACAGGAUAUCCGUCACAACAUGAGGAUCACCCAUGUCCGGGAGGAGAAGGGUGUGGAGAGU”: the “apparent Kd” value reads like this: under setting [3], 0.0913 µM; under setting [4], 0.0215 µM.
For “CUGUUAUAGGUCCAUUUUAACAACAUGAGGAUCACCCAUGUGCAGGAUAUCGUGUUAAUUUUCAUCGAGAAGGGCAUAGUCACG”, the “apparent Kd” value came out at 0.0272 µM under setting [1] and 0.0584 µM under setting [2].
For “AAGAUGCCUCCUGCUGGUGGGAGACAUGAGGAUCACCCAUGUCAGGAUAUCGGUUAAAGAGGACACGAGAAGGGACAGGAGUAC” the same measures were 0.00819 µM and 0.00923 µM.
“UUGGAAAACAUGAGGAUCACCCAUGUGAAGCCGGCUAGUACACAGGAUAUCCAGAACGCCGAGUUGGAGAAGGGUGAUCAGUCG”: the “apparent Kd” value by setting is: under setting [3], 0.038 µM; under setting [4], 0.0804 µM.
Regarding “ACACGACAUGAGGAUCACCCAUGUGAGGAUAUCGAUCUACACUAUGCCCAUAGUCUCUCGAGAAGGCACACUAA”, the “apparent Kd” value reads like this: under setting [1], 0.0306 µM; under setting [2], 0.0317 µM.
For “CUUUUGUGAGGAUAUCAGUAGUAAUAAUAUAAAAUUACUACUGAGAAGGCACAUGAGGAUCACCCAUGUUCCUC” the same measures were 0.0372 µM and 0.185 µM.
For “GGAUCGAGUGUGAGGAUAUACCACUGGAUACAGUGGUAGAAGGCACAUGAGGAUCACCCAUGUCCCUACGAUCC” the same measures were 0.0329 µM and 0.204 µM.
“CACGGAUAGUAGAAGGGUGACAUGAGGAUCACCCAUGUACACAUGCGUAUUAAAGUAUGUGAUCCACAGGAUAUACUAUCCGUG”: the “apparent Kd” value reads like this: under setting [3], 0.776 µM; under setting [4], 0.0938 µM.
Take “GGGAUGCUAGGAUAUACAUCGGGCUCCAGGAUGUUCCGGGAACAUGAGGAUCACCCAUGUAGAAGGAGCGUAUG”: the “apparent Kd” value by setting is: under setting [1], 0.0804 µM; under setting [2], 0.0506 µM.
For “AAGUAGACGGUGAGGAUAUAGGUCGAACGACCGAUCUAGAAGGCACAUGAGGAUCACCCAUGUGGGUAACGUCG” the same measures were 0.018 µM and 0.0196 µM.
“UUAUAAAAUAAAGGAUAUUCAUACCGGAAACGGACAUGAGGAUCACCCAUGUGGCGAAAGCCUUGGGAGAAGGUUAAAAUAUAU”: the “apparent Kd” value was 0.441 µM under setting [3] and 0.317 µM under setting [4].
Regarding “UGUGGCGGUCAGAAGGCAACGUUGACAUGAGGAUCACCCAUGUUACCCUUGAGGAUAUGGCGGGCCUCACGUCGGUGGUAAUGA”, the “apparent Kd” value came out at 0.0938 µM under setting [3] and 0.0233 µM under setting [4].
Turning to “GUGGUCAGACAUGAGGAUCACCCAUGUGGAAUAAAUAAGGAGAAGGAUAUUAAAUAUAGGAUAUAUAAGAAGGUCUGGUUGGUG”, the “apparent Kd” value was 0.0868 µM under setting [3] and 0.0958 µM under setting [4].
For “AGUUAAUAUCGAGGAUAUCCUCAUAAACAUGAGGAUCACCCAUGUAGAAUGGGAGAAGGCGAUAUUAACAGCAUGUUACAUGCA” the same measures were 0.21 µM and 0.114 µM.
Take “UGUCGGAGCAGAGGAUAUUACAUGAGGAUCACCCAUGUAUGAACCAAUAGCUGGAAACAGCAAUGUAAGAAGGCUGCUCGGACA”: the “apparent Kd” value is 0.0126 µM under setting [1] and 0.187 µM under setting [2].
For “AAGGGUACUUUCGGAACGACAUGAGGAUCACCCAUGUAUACUGAGGAUAUCUACUACUAAGGACGGGAGAAGGCAGUGUAAUGU” the same measures were 0.018 µM and 0.0203 µM.
For the sequence “AAUUUGGUCGUAGGAUAUCGGAAGCGGUGCGAACGAGAAGGGCGACAUGAGGAUCACCCAUGUAGCCACGAAGGCGAUCCUUGG”, the “apparent Kd” value under setting [1] came to 0.00975 µM and the “apparent Kd” value under setting [2] worked out at 0.0163 µM.
For “CGCUGGUGACAGCAUCCAUCAAAACAUGAGGAUCACCCAUGUAGAAGGCUGUACGGUUACCGUACAGAGGAUAUACAAUGAUGG”, in that order: 0.00756 µM and 0.00975 µM.
For “AAGAAGUCAGGAUAUGCAUGGCGGGACUUGCGUCGUGGCGUGCAGAAGGGACAUGAGGAUCACCCAUGUGGAGG”, in that order: 0.162 µM and 0.222 µM.
For “UCUAGACAUGAGGAUCACCCAUGUCGAUAUGGCGCAGGAUAUCGGUACUCAUAGAGUACGCGAGAAGGGUGACUUC”, the “apparent Kd” value under setting [3] came out at 0.343 µM and the “apparent Kd” value under setting [4] was 0.0484 µM.
As to “UGUAUGGACAGAGGAUAUACGUGCUAGAGAUACUAGCAAAUAAUCCUUACAUGAGGAUCACCCAUGUAGAAGGCUGUCCAUACU”, the “apparent Kd” value reads like this: under setting [1], 0.0201 µM; under setting [2], 0.0465 µM.
As for “AUCAGCUCGUCAGGAUAUACGUCACUGCGUCAGCAGUGUCGUAAGAUCACAUGAGGAUCACCCAUGUAGAAGGGACGAGCUGAU”, the “apparent Kd” value by setting is: under setting [1], 0.00531 µM; under setting [2], 0.00549 µM.
For “GCGAUGUUAGGAUAUUGCAUGUAGUGGGUUCCCAGCUGCGUUAAGAAGGGACAUGAGGAUCACCCAUGUGAUGA” the same measures were 0.497 µM and 0.384 µM.
For “CCCACAUGAGGAUAUCCAUCUGGAUCAGACUAGAUCCUGAUGGAGAAGGUACAUGAGGAUCACCCAUGUGUGGG” the same measures were 0.301 µM and 0.222 µM.
For “UAUUAUCACGAAGGAUAUGCUUACAUGAGGAUCACCCAUGUAUGUAUAUUGAUCCAGCGUUUUGAGCAGAAGGUCGUGAGUAAA”, in that order: 0.0201 µM and 0.0743 µM.
For “ACGAAACAUGAGGAUCACCCAUGUGCUUAAAGUGUAGGAUAUGGGAUAGCCUAGGUAGUCUCAGAAGGGCACCAAU”, the “apparent Kd” value reads like this: under setting [3], 0.0451 µM; under setting [4], 0.0225 µM.
With “CUUUCGUGAGGAUAUGAAACUUCGAUCGUGAGAUCGAGGCUACAGAAGGCACAUGAGGAUCACCCAUGUUCCUC”, the “apparent Kd” value reads like this: under setting [1], 0.0346 µM; under setting [2], 0.42 µM.
For “UCCAGACAUGAGGAUCACCCAUGUGAGGAUAUGAUGCGAUCGUCGAAAGACGAUAGCAUCAGAAGGCACGUAUG”, in that order: 0.0337 µM and 0.0483 µM.
For “ACUAUACGAGGAUAUACUGUCAGUACUCAGACAUAAAUAUGACAUGAGGAUCACCCAUGUAGAAGGCGUUUACU”, in that order: 0.029 µM and 0.039 µM.
For “AAAAUGUAAGGAUAUGCUGCUCGUCACUUGCGUGAUGAGUAGCAGAAGGUACAUGAGGAUCACCCAUGUAAAGA” the same measures were 0.0327 µM and 0.0458 µM.
For “CCGGAAAUACAGGAUAUAGGAGUCGAUAGACUCCUAGAAGGGUAUACAUGAGGAUCACCCAUGUUCCUUACCGG”, the “apparent Kd” value came to 0.0459 µM under setting [1] and 0.0502 µM under setting [2].
For “GCUAGUAUUGCAGGAUAUUGUAAUUUAUUAUUUCAAGAAGGGCAUUACAUGAGGAUCACCCAUGUCAUCCUAUGGUAUACUAGC”, in that order: 0.0106 µM and 0.0228 µM.
Consider “AAGGAGUUAGGAUAUGCUGCUCGUCACUUGCGUGAUGAGUAGCAGAAGGGACAUGAGGAUCACCCAUGUAAAGA”, for which the “apparent Kd” value reads like this: under setting [1], 0.0419 µM; under setting [2], 0.0219 µM.
“AGAUAACACCAGAAGGACAUGAGGAUCACCCAUGUAGGAUAUGGGCAUCACUCGAGAAAGAAAAGACCAAAUGGACACAUGGUC”: the “apparent Kd” value under setting [3] worked out at 0.162 µM and the “apparent Kd” value under setting [4] was 0.0128 µM.
Consider “UAUACAAACGAAGGAUAUGGAUACAUGAGGAUCACCCAUGUAUGUAUGAUGAUCUAGAAAAUGGGCCAGAAGGUCGUGAUUAUU”, for which the “apparent Kd” value under setting [1] amounted to 0.0226 µM and the “apparent Kd” value under setting [2] was found to be 0.0627 µM.
Take “UGAGCCGGCACUGAGGAUAUUCAUAUUAAAACAUGAGGAUCACCCAUGUAGGCCAGAAGGCCUUGGGAGAAGGCAGGUCGGCUCA”: the “apparent Kd” value is, setting by setting: under setting [3], 0.403 µM; under setting [4], 0.0206 µM.
Regarding “AAUAACAGAGGAUAUACUGUUUUAUGUGUUUGUUGUUUUGAACAUGAGGAUCACCCAUGUAGAAGGCUGAUUAA”, the “apparent Kd” value amounted to 0.0353 µM under setting [1] and 0.0335 µM under setting [2].
“GGGAAGGUUAGAGGAUAUAUUGUGUGUGAGAGAAUAGAAGGCUAAACAUGAGACACACACAUGAGGAUCACCCAUGUUAUGUUU”: the “apparent Kd” value is 0.147 µM under setting [3] and 0.091 µM under setting [4].
Consider “UUUAUGUCAGGAUAUGAGUCGUAGAACAAUAGUACUACGUCUCAGAAGGGACAUGAGGAUCACCCAUGUGCCUC”, for which the “apparent Kd” value by setting is: under setting [1], 0.0404 µM; under setting [2], 0.316 µM.
In the case of “CUAGAAAGGACAGGAUAUCGGGAUCGAACACCCGACAUGAGGAUCACCCAUGUCGCAAAAGAUAGCGAGAAGGGUCGGACACAA”, the “apparent Kd” value runs as follows: under setting [3], 0.0458 µM; under setting [4], 0.0141 µM.
For the sequence “CUGAUGUCAGGAUAUCAGAAAAGGUGCGAGGACGCACCAAAUGAGAAGGGACAUGAGGAUCACCCAUGUAAAAC”, the “apparent Kd” value under setting [1] was found to be 0.0223 µM and the “apparent Kd” value under setting [2] came out at 0.139 µM.
For the sequence “AUAAAACAUGAGGAUCACCCAUGUCAACAAAAUCGAGGAUAUGGACAGACUUCGGUCUGUCCAGAAGGCGAAUAAU”, the “apparent Kd” value amounted to 0.0137 µM under setting [3] and 0.0146 µM under setting [4].
In the case of “CGCUAGGAUGGGUCUAAUGGACCACAGGAUAUGCUUGUACAUGAGGAUCACCCAUGUAAUAUUGUGCAGAAGGGUGGAUUCGCG”, the “apparent Kd” value stood at 0.076 µM under setting [3] and 0.0109 µM under setting [4].
For “UUAUAUAUAUAAGGAUAUGUAUAUCCAACAUGAGGAUCACCCAUGUUGAGGAUCACCCAUGUAAAGCAGAAGGUAUAUAUAAAU” the same measures were 0.0428 µM and 0.0264 µM.
With “UGGGUAAGUGUAGGAUAUUUAUAUUAAUAGUAUGGAGAAGGACAUGAGGAUCACCCAUGUACAGGGAGUUGCCCAUUUCCUCUC”, the “apparent Kd” value is, setting by setting: under setting [1], 0.335 µM; under setting [2], 0.671 µM.
For “ACAUGAUAUGUAGGAUAUCACAUUAAUUGUUUUAUAAUUGUAUUUUGGAUUUGAGAAGGACAUUUACAUGAGGAUCACCCAUGU”, in that order: 0.0156 µM and 0.0123 µM.
For “AAAAACAGAGGAUAUACAAAAUUAUGACGAAAGUCAUAAAAACAUGAGGAUCACCCAUGUAGAAGGCUGGAAAA” the same measures were 0.0304 µM and 0.0289 µM.
